Published values collected from several papers.
Lines come from different studies, so protocols differ. pIC50: −log10 of the molar value.
Target: Cholinesterase (BCHE, Homo sapiens, UniProt P06276)
Read-out: enzyme activity
Mode: inhibitor

| Structure (SMILES) | technique | pIC50 |
| --- | --- | --- |
| O=[N+]([O-])c1c[nH]c(-c2n[nH]c(=S)n2/N=C/c2ccc(Br)c(Br)c2)c1 | Ellman | 4.55 |
| COc1cccc(C=NNC(=O)c2cc(-c3cn(C)c4ccccc34)on2)c1OC |  | < 4.00 |
| O=[N+]([O-])c1c[nH]c(-c2n[nH]c(=S)n2/N=C/c2ccc(F)cc2)c1 | Ellman | 5.04 |
| Cn1cc(-c2cc(C(=O)NN=Cc3ccccc3F)no2)c2ccccc21 |  | < 4.00 |
| C#CCN(C)CCCCCOCc1ccc(CN(C)c2c3c(nc4ccc(C)cc24)CCCC3)cc1 | Ellman | 5.95 |
| O=[N+]([O-])c1c[nH]c(-c2n[nH]c(=S)n2/N=C/c2cc(O)cc(F)c2)c1 | Ellman | 5.02 |
| COc1ccccc1C=NNC(=O)c1cc(-c2cn(C)c3ccccc23)on1 |  | < 4.00 |
| COc1ccc(S(=O)(=O)Oc2cccc(C=NNC(=O)c3ccc(F)cc3)c2)cc1 | Ellman | 6.95 |
| COc1ccc(OC)c(C=NNC(=O)c2cc(-c3cn(C)c4ccccc34)on2)c1 |  | < 4.00 |
| CCN(CC)c1ccc(C=NNC(=O)c2ccc(F)cc2)c(OS(=O)(=O)c2ccc(OC)cc2)c1 | Ellman | 7.01 |
| COc1cccc(C=NNC(=O)c2cc(-c3cn(C)c4ccccc34)on2)c1 |  | < 4.00 |
| CN(C)c1ccc(/C=N/n2c(-c3cc([N+](=O)[O-])c[nH]3)n[nH]c2=S)c(O)c1 | Ellman | 4.65 |
| COc1ccc(S(=O)(=O)Oc2ccc(C=NNC(=O)c3ccc(F)cc3)cc2OC)cc1 | Ellman | 7.12 |
| C#CCN(C)CCCCOCc1ccc(CN(C)c2c3c(nc4ccccc24)CCCC3)cc1 | Ellman | 5.83 |
| Cn1cc(-c2cc(C(=O)NN=Cc3ccccc3)no2)c2ccccc21 |  | < 4.00 |
| C#CCN(C)CCCCOCc1ccc(CN(C)c2c3c(nc4ccc(C)cc24)CCCC3)cc1 | Ellman | 5.75 |
| O=[N+]([O-])c1c[nH]c(-c2n[nH]c(=S)n2/N=C/c2cc(Cl)cc(Cl)c2)c1 | Ellman | 4.84 |
| C#CCN(C)CCCCCCCCOc1cccc(CN(C)c2c3c(nc4ccccc24)CCCC3)c1 | Ellman | 6.04 |
| O=[N+]([O-])c1c[nH]c(-c2n[nH]c(=S)n2/N=C/c2ccc(F)c([N+](=O)[O-])c2)c1 | Ellman | 4.79 |
| C#CCN(C)CCCCCCOc1cccc(CN(C)c2c3c(nc4ccccc24)CCCC3)c1 | Ellman | 6.49 |
| COc1ccc(S(=O)(=O)Oc2ccc(C=NNC(=O)c3ccc(F)cc3)cc2)cc1 | Ellman | 7.08 |
| O=[N+]([O-])c1c[nH]c(-c2n[nH]c(=S)n2/N=C/c2ccc(F)cc2O)c1 | Ellman | 5.11 |
| C#CCN(C)CCCCCOCc1ccc(CN(C)c2c3c(nc4ccccc24)CCCC3)cc1 | Ellman | 6.21 |
